Source: ChEMBL document CHEMBL3600351, “Exploiting translational stalling peptides in an effort to extend azithromycin interaction within the prokaryotic ribosome nascent peptide exit tunnel” (Bioorg Med Chem, 2015)
≈ marks a conversion by molar mass, not a printed value. Calls of active or inactive are those of the source. No cut-off for these calls is given here.

Tests used:
[1] = Inhibition of ribosome nascent peptide exit tunnel in Escherichia coli S30 extract assessed as inhibition of prokaryotic translation in presence of amino acids incubated for 20 mins by luciferase reporter gene assay
Outline: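 E. coli S30 cell-free extract with all amino acids, preincubated with compound for 20 min at room temperature. Luciferase control template added, translation run 60 min at 37 °C, then stopped by 5 min on ice. Luminescence was read after luciferin addition. IC50 from nonlinear fit, triplicate, normalized to vehicle control.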

[2] = Binding affinity to ribosome nascent peptide exit tunnel in rabbit reticulocyte extract assessed as inhibition of eukaryotic translation in presence of amino acids incubated for 20 mins by luciferase reporter gene assay; design: species or system Oryctolagus cuniculus
Outline: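 Nuclease-treated rabbit reticulocyte lysate with all amino acids, preincubated with compound for 20 min at room temperature. Luciferase control template added, translation run 90 min at 30 °C, then stopped by 5 min on ice. Luminescence was read after luciferin addition. IC50 from nonlinear fit, triplicate, normalized to vehicle control.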

Staphylococcus aureus [3] = assay: Antibacterial activity against Staphylococcus aureus ATCC 29213 assessed as inhibition of bacterial growth after 18 hrs by liquid microdilution method; assay type: functional; settings: ATCC 29213, 18 h
Outline: (§1)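 Liquid microdilution. Overnight 37 °C cultures, E. coli ATCC 27856 in LB and S. aureus ATCC 29213 in TSB, diluted 1:1000 in the same medium and exposed to compound. Growth was taken from OD600 before and after 18 h at 37 °C. MIC50 is the read-out. Triplicate, normalized to an internal vehicle control.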

Staphylococcus aureus [4] = assay: Antibacterial activity against Staphylococcus aureus ATCC 29213 assessed as inhibition of bacterial growth after 18 hrs in presence of 50% bovine serum by liquid microdilution method; assay type: functional; settings: ATCC 29213, 18 h
Outline: (§2)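 S. aureus ATCC 29213 overnight culture (37 °C) diluted 1:1000 in 50% bovine serum/broth and run by liquid microdilution. Growth was taken from OD600 change over 18 h at 37 °C to give MIC50, in triplicate against a vehicle control. The enhancement ratio is MIC50 without serum divided by MIC50 with serum.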

Staphylococcus aureus [5] = assay: Ratio of MIC50 for Staphylococcus aureus ATCC 29213 in absence of 50% bovine serum to MIC50 for Staphylococcus aureus ATCC29213 in presence of 50% bovine serum; assay type: functional; outline: as §2
Staphylococcus aureus [6] = assay: Antibacterial activity against Erm+ methicillin-resistant Staphylococcus aureus ATCC 33591 assessed as inhibition of bacterial growth after 18 hrs by liquid microdilution method; assay type: functional
Outline: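 MRSA grown overnight at 37 °C in Nutrient broth, diluted 1:1000 in the same medium, then plated with the compounds. Growth was judged by comparing OD600 before and after 18 h at 37 °C. MIC50 was taken by liquid microdilution. Vancomycin was the positive control. Each compound was run in triplicate and standardized against an internal vehicle control.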

Escherichia coli = assay: Antibacterial activity against Escherichia coli ATCC 27856 assessed as inhibition of bacterial growth after 18 hrs by liquid microdilution method; assay type: functional; outline: as §1

SMILES	IC50 [1] [nM]	IC50 [2] [nM]	MIC50 (Staphylococcus aureus [3]) [µg/mL]	MIC50 (Staphylococcus aureus [4]) [µg/mL]	Ratio (Staphylococcus aureus [5])	MIC50 (Staphylococcus aureus [6])	MIC50 (Escherichia coli; ATCC 27856, 18 h) [µg/mL]	MIC50 (Escherichia coli)	MIC50 (Staphylococcus aureus [6]; ATCC 33591, 18 h) [µg/mL]
CC[C@H]1OC(=O)[C@H](C)[C@@H](O[C@H]2C[C@@](C)(OC)[C@@H](O)[C@H](C)O2)[C@H](C)[C@@H](O[C@@H]2O[C@H](C)C[C@H](N(C)C)[C@H]2O)[C@](C)(O)C[C@@H](C)CN(CCCCc2cn(CCn3ccc4cc(OC)ccc43)nn2)[C@H](C)[C@@H](O)[C@]1(C)O	238	> 250000	1.56 (≈ 1.51 µM)	0.16	10	inactive	16 (≈ 15.5 µM)	–	–
CC[C@H]1OC(=O)[C@H](C)[C@@H](O[C@H]2C[C@@](C)(OC)[C@@H](O)[C@H](C)O2)[C@H](C)[C@@H](O[C@@H]2O[C@H](C)C[C@H](N(C)C)[C@H]2O)[C@](C)(O)C[C@@H](C)CN(CCCCc2cn(CCc3c[nH]c4ccccc34)nn2)[C@H](C)[C@@H](O)[C@]1(C)O	540	> 250000	0.78 (≈ 0.779 µM)	0.078	10	inactive	16 (≈ 16 µM)	–	–
CC[C@H]1OC(=O)[C@H](C)[C@@H](O[C@H]2C[C@@](C)(OC)[C@@H](O)[C@H](C)O2)[C@H](C)[C@@H](O[C@@H]2O[C@H](C)C[C@H](N(C)C)[C@H]2O)[C@](C)(O)C[C@@H](C)CN(Cc2ccc(-c3cn(CCc4cn(C)c5ccccc45)nn3)cc2)[C@H](C)[C@@H](O)[C@]1(C)O	641	> 250000	6.25 (≈ 5.96 µM)	1.56	4	inactive	128 (≈ 122 µM)	–	–
CC[C@H]1OC(=O)[C@H](C)[C@@H](O[C@H]2C[C@@](C)(OC)[C@@H](O)[C@H](C)O2)[C@H](C)[C@@H](O[C@@H]2O[C@H](C)C[C@H](N(C)C)[C@H]2O)[C@](C)(O)C[C@@H](C)CN(CCCCc2cn(CCn3ccc4cc(F)ccc43)nn2)[C@H](C)[C@@H](O)[C@]1(C)O	646	> 250000	1.56 (≈ 1.53 µM)	0.31	5	inactive	16 (≈ 15.7 µM)	–	–
CC[C@H]1OC(=O)[C@H](C)[C@@H](O[C@H]2C[C@@](C)(OC)[C@@H](O)[C@H](C)O2)[C@H](C)[C@@H](O[C@@H]2O[C@H](C)C[C@H](N(C)C)[C@H]2O)[C@](C)(O)C[C@@H](C)CN(Cc2ccc(-c3cn(CCn4ccc5ccccc54)nn3)cc2)[C@H](C)[C@@H](O)[C@]1(C)O	197	> 250000	1.56 (≈ 1.51 µM)	0.63	2.5	inactive	64 (≈ 61.8 µM)	–	–
CC[C@H]1OC(=O)[C@H](C)[C@@H](O[C@H]2C[C@@](C)(OC)[C@@H](O)[C@H](C)O2)[C@H](C)[C@@H](O[C@@H]2O[C@H](C)C[C@H](N(C)C)[C@H]2O)[C@](C)(O)C[C@@H](C)CN(Cc2ccc(-c3cn(CCn4ccc5cc(Cl)ccc54)nn3)cc2)[C@H](C)[C@@H](O)[C@]1(C)O	1250	> 250000	3.13 (≈ 2.93 µM)	1.56	2	inactive	–	inactive	–
CC[C@H]1OC(=O)[C@H](C)[C@@H](O[C@H]2C[C@@](C)(OC)[C@@H](O)[C@H](C)O2)[C@H](C)[C@@H](O[C@@H]2O[C@H](C)C[C@H](N(C)C)[C@H]2O)[C@](C)(O)C[C@@H](C)CN(Cc2ccc(-c3cn(CCc4c[nH]c5ccc(Cl)cc45)nn3)cc2)[C@H](C)[C@@H](O)[C@]1(C)O	586	> 250000	1.56 (≈ 1.46 µM)	1.56	1	inactive	–	inactive	–
CC[C@H]1OC(=O)[C@H](C)[C@@H](O[C@H]2C[C@@](C)(OC)[C@@H](O)[C@H](C)O2)[C@H](C)[C@@H](O[C@@H]2O[C@H](C)C[C@H](N(C)C)[C@H]2O)[C@](C)(O)C[C@@H](C)CN(CCCCc2cn(CCn3ccc4cc([N+](=O)[O-])ccc43)nn2)[C@H](C)[C@@H](O)[C@]1(C)O	811	> 250000	1.56 (≈ 1.49 µM)	0.63	2.5	inactive	16 (≈ 15.3 µM)	–	–
CC[C@H]1OC(=O)[C@H](C)[C@@H](O[C@H]2C[C@@](C)(OC)[C@@H](O)[C@H](C)O2)[C@H](C)[C@@H](O[C@@H]2O[C@H](C)C[C@H](N(C)C)[C@H]2O)[C@](C)(O)C[C@@H](C)CN(CCCCc2cn(CCc3cn(C)c4ccccc34)nn2)[C@H](C)[C@@H](O)[C@]1(C)O	227	> 250000	1.56 (≈ 1.54 µM)	0.16	10	inactive	128 (≈ 126 µM)	–	–
CC[C@H]1OC(=O)[C@H](C)[C@@H](O[C@H]2C[C@@](C)(OC)[C@@H](O)[C@H](C)O2)[C@H](C)[C@@H](O[C@@H]2O[C@H](C)C[C@H](N(C)C)[C@H]2O)[C@](C)(O)C[C@@H](C)CN(CCCCc2cn(CC)nn2)[C@H](C)[C@@H](O)[C@]1(C)O	1220	> 250000	3.13 (≈ 3.53 µM)	0.31	10	inactive	32 (≈ 36.1 µM)	–	–
CC[C@H]1OC(=O)[C@H](C)[C@@H](O[C@H]2C[C@@](C)(OC)[C@@H](O)[C@H](C)O2)[C@H](C)[C@@H](O[C@@H]2O[C@H](C)C[C@H](N(C)C)[C@H]2O)[C@](C)(O)C[C@@H](C)CN(Cc2ccc(-c3cn(CCn4ccc5cc(OC)ccc54)nn3)cc2)[C@H](C)[C@@H](O)[C@]1(C)O	504	> 250000	1.56 (≈ 1.46 µM)	0.78	2	inactive	–	inactive	–
O=C(N[C@H](CO)[C@H](O)c1ccc([N+](=O)[O-])cc1)C(Cl)Cl [CHLORAMPHENICOL]	–	–	–	–	–	–	4 (≈ 12.4 µM)	–	–
CN[C@H](CC(C)C)C(=O)N[C@H]1C(=O)N[C@@H](CC(N)=O)C(=O)N[C@H]2C(=O)N[C@H]3C(=O)N[C@H](C(=O)N[C@H](C(=O)O)c4cc(O)cc(O)c4-c4cc3ccc4O)[C@H](O)c3ccc(c(Cl)c3)Oc3cc2cc(c3O[C@@H]2O[C@H](CO)[C@@H](O)[C@H](O)[C@H]2O[C@H]2C[C@](C)(N)[C@H](O)[C@H](C)O2)Oc2ccc(cc2Cl)[C@H]1O [VANCOMYCIN]	–	–	1.56 (≈ 1.08 µM)	1.56	1	–	–	–	4 (≈ 2.76 µM)
CC[C@H]1OC(=O)[C@H](C)[C@@H](O[C@H]2C[C@@](C)(OC)[C@@H](O)[C@H](C)O2)[C@H](C)[C@@H](O[C@@H]2O[C@H](C)C[C@H](N(C)C)[C@H]2O)[C@](C)(O)C[C@@H](C)CN(Cc2ccc(-c3cn(CCn4ccc5cc(F)ccc54)nn3)cc2)[C@H](C)[C@@H](O)[C@]1(C)O	463	> 250000	1.56 (≈ 1.48 µM)	0.78	2	inactive	64 (≈ 60.8 µM)	–	–
